A selection: hits, their analogues and other compounds. The true share with any hit is near 4.3%.
TAAR1 agonist – human TAAR1 agonists, primary screen, Fluo-8 calcium fluorescence, CHO RD-HGA16 cells; vehicle wells 0%, saturating PEA agonist 100%; activation, % at 3 µM; 360,000 tested, 0.99% active; AID 624467, 2012;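 active means activation above the mean activation of all test compounds in the run plus 3 SD, cut at about 38% in these data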
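Test system: RD-HGA16 (CHO) cells co-expressing Gα16 and hTAAR1 | Doses: Single dose, 3 µM | Schedule: 17-24 h seeding, 75 min 37 °C dye, 30 min RT | Evaluation: % activation from peak over basal fluorescence ratio, DMSO-to-PEA scaled | Technique: Kinetic Fluo-8 calcium fluorescence | Benchmarks: Low control DMSO, high control PEA (EC100)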
TAAR1 antag – human TAAR1 antagonists, primary screen, Fluo-8 calcium fluorescence, CHO RD-HGA16 cells. Trace amine-associated receptor 1 (Homo sapiens), Q96RJ0. antagonist. inhibition, % at 3 µM. 360,000 tested, 1.5% active. AID 624466, 2012;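 active means inhibition above a per-plate cutoff, the mean inhibition of test compounds on that plate plus 3 SD, cut at about 49% in these data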;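 further: 0% = DMSO plus EC80 beta-PEA response and 100% = DMSO alone without agonist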
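Material: CHO RD-HGA16 cells bearing hTAAR1; compound dosing: one-point dosing, 3 µM nominal final; schedule: dye loading 75 min at 37 °C, then 30 min room temperature; measured by: calcium fluorescence with Fluo-8; control set: vehicle and agonist controls; replication: n of 1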
CHO parental Ca – ATP-evoked calcium signal inhibitors, parental CHO, primary screen, counter-screen for OX1R antagonist project, cell-based, fluorescence, Fluo-8 calcium dye; parental CHO-K1, ATP-induced calcium, Fluo-8 fluorescence; inhibition, % at 5.6 µM; 330,000 tested, 0.63% active; AID 463079, 2010;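 active means inhibition above that plate's mean sample inhibition plus 3 SD, cut at about 26% in these data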;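 further: 0% = ATP-challenged DMSO wells and 100% = DMSO wells without ATP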
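Material: parental CHO cells / Compound: single nominal dose of 5.6 µM per compound / Signal: Fluo-8 fluorescence / Replicates: singlicate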
OX1R antag-1 – OX1R (HCRTR1) antagonists, primary screen, fluorescence, CHO/OX1R cells, Fluo-8 calcium, orexin A; Fluo-8 calcium fluorescence; inhibition, % at 5 µM; 330,000 tested, 0.43% active; AID 434989, 2010;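 active means inhibition above its plate's threshold, mean inhibition of all tested compounds on the plate plus 3 SD, cut at about 37% in these data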;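 further: 0% = orexin A challenge wells and 100% = SB-334867-A antagonist wells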
OX1R antag-2 – antagonists of human orexin 1 receptor (OX1R). inhibition, % at 6.6 µM. 330,000 tested, 1.8% active. Orexin/Hypocretin receptor type 1 (Homo sapiens), O43613. OX1R-expressing cells, FRET antagonist read-out; in the data active means inhibition mostly above about 38%, no sharp cut-off; inactive means mostly below about 40%;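 further: 0% = agonist challenge alone and 100% = reference antagonist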
GalR3 antag – GalR3 antagonists in HEK293 cells, primary screen, cell-based, fluorescence readout; 360,000 tested, 0.44% active; HEK293 GalR3-CNG cAMP membrane potential fluorescence; galR3 body fused to GalR1 C-terminus; inhibition, % at 3 µM; AID 651719, 2012; Galanin receptor type 3 (Homo sapiens), O60755;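 active means inhibition above the screen-wide average plus 3 SD, cut at about 13% in these data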;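 further: forskolin and galanin both at EC90 stimulate the cells; cAMP rise reported by CNG channel membrane potential dye signal; 0% = forskolin plus galanin with DMSO and 100% = forskolin alone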
Target sequence (O60755 1-299 limits assumed): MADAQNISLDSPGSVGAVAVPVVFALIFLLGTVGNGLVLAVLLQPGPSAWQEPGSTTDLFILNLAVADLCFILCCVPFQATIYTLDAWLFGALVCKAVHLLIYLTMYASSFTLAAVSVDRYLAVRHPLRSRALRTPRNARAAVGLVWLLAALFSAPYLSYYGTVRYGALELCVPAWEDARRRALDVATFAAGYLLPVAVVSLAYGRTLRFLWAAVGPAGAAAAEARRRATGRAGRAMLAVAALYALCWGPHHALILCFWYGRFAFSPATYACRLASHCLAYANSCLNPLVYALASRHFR
TAAR1 nonsel count – nonselective antagonists in TAAR1 counter-screen cells, counter-screen for hTAAR1 antagonist project, cell-based, fluorescence, calcium | AID 651780, 2012 | counterscreen cell line, antagonist mode | inhibition, % at 3 µM | shares compounds with TAAR1 antag | 2,400 tested, 77% active; in the data active means inhibition above about 22%;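 further: CHO-Ga16 host cells stimulated with ATP at an EC80 level; 0% = agonist EC80 plus vehicle and 100% = vehicle without agonist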
TAAR1 ant conf – human TAAR1 antagonists, retest of hits, confirmation, cell-based, fluorescence; shares compounds with TAAR1 antag; TAAR1-expressing cells, fluorescence antagonist read-out; inhibition, % at 3 µM; 2,400 tested, 40% active; AID 651785, 2012; in the data active means inhibition above about 49%;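 further: CHO-Ga16 host cells challenged with agonist PEA near its EC80; 0% = agonist at EC80 plus vehicle and 100% = vehicle with no agonist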
Ga16 ag counter – calcium activation in Ga16-expressing cells, counter-screen for TAAR1 antagonist project, cell-based, fluorescence. shares compounds with TAAR1 antag. agonist counterscreen. activation, % at 3 µM. 2,400 tested, 18% active; in the data active means activation above about 12%;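 further: 0% = vehicle wells and 100% = saturating stimulus response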
TAAR1 ag counter – TAAR1 activation by candidate antagonists – cell-based, fluorescence, counter-screen for TAAR1 antagonist project; shares compounds with TAAR1 antag; hTAAR1 cell line, agonist mode; activation, % at 3 µM; 2,400 tested, 2% active; AID 651955, 2012; in the data active means activation above about 37%;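 further: CHO cells stably expressing TAAR1 with calcium dye readout; 0% = DMSO vehicle and 100% = full agonist response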
* = called active by the depositor; / = no result shown.

SMILES	TAAR1 agonist	TAAR1 antag	CHO parental Ca	OX1R antag-1	OX1R antag-2	GalR3 antag	TAAR1 nonsel count	TAAR1 ant conf	Ga16 ag counter	TAAR1 ag counter
COc1ccc(N2CCN(C(=O)c3cc(-c4cc(OC)ccc4OC)nc4ccccc34)CC2)cc1	10.4	60.4*	-24.4	-22.2	30.7	0.7	27.3*	48.9*	10.5	14.8
C=CC[C@@H](CC(=O)N(CCO)Cc1ccccc1)C(=O)NC[C@H](OC(=O)[C@@H](CC=C)Cc1ccc(F)cc1)c1ccccc1	20.2	89.3*	-13.3	39.9	33.7	-9.0	36.0*	63.2*	9.3	10.3
COc1cc(OC)cc(C(=O)OCC(=O)Nc2nnc(-c3ccccc3)o2)c1	-0.8	-0.3	/	/	/	-5.3	/	/	/	/
CN(CC(=O)Nc1ccc(Cl)c(C(F)(F)F)c1)C(=O)COc1cccc2cccnc12	12.7	-17.4	/	/	/	-3.0	/	/	/	/
COc1cccc(CN2CCN(C(=O)c3cc(-c4cccnc4)nc4ccc(C)cc34)CC2)c1	13.9	65.8*	-17.6	-17.5	26.9	10.2	27.4*	48.2	8.9	8.0
Cc1ccc(NC(=S)NCc2ccc3c(c2)OCO3)cc1C	6.2	6.2	-16.9	-11.2	4.0	-5.2	/	/	/	/
COc1ccc(Cl)cc1NC(=O)CSC1=NN2CCCC(=O)N=C2S1	5.5	3.9	-8.0	-23.8	22.2	-11.1	/	/	/	/
CCOc1cc(Br)c(CN2C(=O)NC3(CCCCCC3)C2=O)cc1OCC	-0.8	22.1	-28.1	-31.3	18.1	-2.7	/	/	/	/
COc1cccc(NC(=O)CN2CCN(C(=O)c3ccco3)CC2)c1	5.2	-27.7	-8.3	-6.7	14.4	-3.3	/	/	/	/
COc1ccc([C@H]2CC(=O)C=C(c3ccc(CNC(=O)OC(C)(C)C)cc3)C2)cc1	19.0	83.2*	30.8	39.5	8.2	-6.3	47.0*	67.9*	11.7*	7.8
CCCC(=O)Nc1cccc(-c2nc3ccccc3o2)c1	15.5	-1.7	-15.8	-21.1	56.6	-1.5	/	/	/	/
CCCC(=O)NCC(c1cccs1)S(=O)(=O)c1ccc(C)cc1 (configuration not stated)	0.2	-1.6	15.1	-19.9	18.9	0.6	/	/	/	/
COc1ccc(C(=O)Nc2ccccc2C(=O)N2CCOCC2)cc1	9.8	-21.8	-2.1	-7.8	8.5	4.5	/	/	/	/
Cc1ccc(S(=O)(=O)NCC(=O)OCC(=O)N(C)C2CCS(=O)(=O)C2)cc1 (configuration not stated)	2.5	-17.8	-8.8	-9.5	-0.9	-6.2	/	/	/	/
O=C(Nc1ccc(COc2ccccc2)cc1)c1cccc([N+](=O)[O-])c1	28.2	60.2*	3.4	-21.4	21.9	-2.5	28.2*	67.7*	10.7	26.9
CS(=O)c1nc(-c2ccc(Br)cc2)cc(-c2ccccc2)c1C#N (configuration not stated)	-2.0	69.7*	83.9*	81.2*	23.5	-14.8	27.1*	53.0*	4.4	1.7
CCCCn1c(O)c(N=NC(=O)c2ccco2)c2ccccc21	11.6	52.0*	-28.4	-33.3	41.3	-5.0	15.0	36.6	6.9	13.3
